A selection: hits, their analogues and other compounds. The true share with any hit is near 2.7%.
OX1R antag-1: human HCRTR1 antagonism; CHO/OX1R cells, Fluo-8 calcium fluorescence, orexin A; inhibition, % at 5 µM; O43613; actives 0.43% (n = 330,000);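 active = inhibition above its plate's threshold, mean inhibition of all tested compounds on the plate plus 3 SD, cut at about 37% in these data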;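 note: 0% = orexin A challenge wells and 100% = SB-334867-A antagonist wells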
V1aR counter: counter-screen for oxytocin receptor agonists: human V1a receptor agonists. CHO-V1R cells, Fluo-8 calcium fluorescence, agonist mode; 0% DMSO, 100% 3 nM vasopressin. activation, % at 3 µM. actives 0.25% (n = 320,000). AID 2797;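 active = activation above the mean activation of all tested compounds plus 3 SD, per screening run, cut at about 20% in these data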;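 note: signal is peak over basal fluorescence ratio across a 100 second FLIPR read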
Target sequence (P37288 whole entry, looked up): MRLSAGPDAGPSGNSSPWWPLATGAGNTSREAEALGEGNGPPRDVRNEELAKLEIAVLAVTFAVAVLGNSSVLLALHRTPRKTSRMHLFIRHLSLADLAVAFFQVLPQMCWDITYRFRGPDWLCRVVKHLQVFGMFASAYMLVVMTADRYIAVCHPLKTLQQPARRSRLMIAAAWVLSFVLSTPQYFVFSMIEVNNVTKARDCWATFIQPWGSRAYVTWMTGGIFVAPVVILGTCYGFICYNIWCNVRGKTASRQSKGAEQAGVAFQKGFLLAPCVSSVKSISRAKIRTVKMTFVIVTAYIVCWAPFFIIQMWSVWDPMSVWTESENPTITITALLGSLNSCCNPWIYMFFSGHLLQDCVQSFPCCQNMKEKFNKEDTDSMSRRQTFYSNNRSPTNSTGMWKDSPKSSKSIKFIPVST
CHO parental Ca: signal in parental CHO cells, OX1R antagonist counter-screen; parental CHO-K1, ATP-induced calcium, Fluo-8 fluorescence; inhibition, % at 5.6 µM; actives 0.63% (n = 330,000); AID 463079;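 active = inhibition above that plate's mean sample inhibition plus 3 SD, cut at about 26% in these data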;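 note: 0% = ATP-challenged DMSO wells and 100% = DMSO wells without ATP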
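Assay system – parental CHO cells · Reagent – ATP stimulus · Detection – intracellular calcium via Fluo-8 no-wash fluorescent dye · Evaluation – percent inhibition of ATP-evoked calcium rise, normalized to controls · Controls – ATP wells versus no-ATP DMSO wells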
OXTR agonist: human OXTR agonism; P30559; CHO-OTR cells, Fluo-8 calcium fluorescence; normalized: DMSO 0%, oxytocin 100%; activation, % at 3 µM; actives 0.32% (n = 320,000); AID 2435;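 active = activation above the mean of all tested compounds plus 3 SD, cutoff set per screening run, cut at about 20% in these data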;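 note: peak over basal fluorescence ratio from a 100 s FLIPR kinetic read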
OX1R antag-2: blocks the human orexin 1 receptor | OX1R-expressing cells, FRET antagonist read-out | inhibition, % at 6.6 µM | actives 1.8% (n = 330,000); in the data active = inhibition mostly above about 38%, no sharp cut-off; inactive = mostly below about 40%;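 note: 0% = agonist challenge alone and 100% = reference antagonist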
OXTR potentiator: potentiators of human oxytocin receptor. P30559. CHO-OTR cells, Fluo-8 calcium fluorescence, potentiator mode; 0% = oxytocin EC15, 100% = EC100. activation, % at 3 µM. actives 0.061% (n = 320,000). AID 2445;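 active = activation above that plate's cutoff, the mean activation of tested compounds plus 3 SD, cut at about 6.6% in these data, passing the limit was not always enough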;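 note: 100% uses oxytocin at 75 nM as the full agonist control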
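Assay system: CHO cell line stably expressing human OTR. Reagent: EC15 oxytocin agonist. Dosing: single dose, 3.0 µM nominal final compound concentration. Timing: compound 6 min at room temperature before oxytocin, 100 s read. Signal: kinetic Fluo-8 calcium fluorescence. Controls: oxytocin EC15 low and EC100 high.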
* marks the source's active call; other numbers are inactive results.

SMILES	OX1R antag-1	V1aR counter	CHO parental Ca	OXTR agonist	OX1R antag-2	OXTR potentiator
CCC(=O)NC(=S)NNC(=O)c1ccc(OC)cc1	-6.4	0.7	1.3	-0.2	7.2	-2.1
Cc1cccc(NC(=O)c2sc3nc4c(c(-c5cccs5)c3c2N)CN(C)CC4)c1	-13.2	-0.3	-12.4	-0.2	75.8*	-13.6
O=C(CSc1ccc(Br)cc1)Nc1ccc(N2CCOCC2)cc1	-0.6	2.5	-6.5	0.1	6.7	-5.2
O=C(CCNS(=O)(=O)c1ccccc1)NNC(=O)c1cccc(Cl)c1	-3.9	1.2	-11.4	0.9	2.8	1.2
Cn1cccc1C(=O)OCC(=O)NC(=O)c1ccc(Cl)cc1	9.8	1.9	-5.5	2.6	4.0	10.9
Cc1ccc(C2C(C#N)=C(N)Oc3cc(N)ccc32)cc1 (stereo unspecified)	-0.3	2.6	-5.8	1.5	2.9	-0.7
CCN(CC)c1ccc(CNc2ccc3c(c2)ncn3CC)cc1	-0.3	5.7	46.0*	5.8	-9.2	-10.0
CCCN(CCC)Cc1c(C(=O)N/N=C/c2cccs2)nnn1-c1nonc1N	-33.3	0.9	-15.2	-1.3	5.7	-1.3
O=P(C(=NCCO)NO)(N1CCOCC1)N1CCOCC1	-9.3	-1.2	-5.8	-0.6	-12.8	-10.7
COC(=O)C1=C(C)N(Cc2ccccc2)C(=NCc2ccco2)N[C@H]1c1cccc(F)c1	-1.1	5.8	-21.8	11.6	6.7	-5.1
Cc1ccc(F)cc1CNC(=O)c1cc(COc2ccc3ncccc3c2)on1	36.5	11.5	32.2*	16.0	36.9	-13.7
CCn1c(O)c(N=NC(=O)c2cccs2)c2ccccc21	7.7	-0.7	-25.0	-0.3	76.4*	-11.6
Cc1ccc(Nc2cc(C)nn2-c2nc(C)cc(=O)[nH]2)cc1	40.6*	-1.6	54.8*	-2.2	9.6	-3.2
COc1ccc(CCn2c(=N)c(C(=O)NCc3ccco3)cc3c(=O)n4ccccc4nc32)cc1	-8.2	-1.6	2.1	-1.7	46.6*	-2.1
CCN(CC)S(=O)(=O)c1cc([N+](=O)[O-])ccc1NNC(=O)Nc1ccc(Cl)c(Cl)c1	24.8	11.2	37.7*	10.1	63.0	-18.1
O=C(Nc1ccc([N+](=O)[O-])cc1)Nc1ccc(Cl)cc1F	47.5*	12.3	42.9*	10.8	39.9	-26.3
Oc1cc(NCCN2CCOCC2)cc2cccnc12	1.6	1.3	-1.3	1.6	54.5*	2.9
C#CCOCCOCCOCCNc1nc(N2CCN(C(=O)CCCCCCCCCCNC(=O)[C@H](CCCCN)n3cc(C)nn3)CC2)nc(N2CCN(C(=O)CCCCCCCCCCNC(=O)[C@@H]([C@H](C)CC)n3cc(CCCCCN)nn3)CC2)n1	-7.5	38.2*	73.5*	3.5	-3.8	-12.9
COc1ccc(C(=S)Nc2ccc(C)cc2)cc1	5.2	0.8	73.0*	-1.9	22.9	-14.7
CC1(C)Cc2c(sc(NC(=O)COc3cccc4ccccc34)c2C#N)C(C)(C)N1	25.5	1.4	82.0*	1.4	8.9	-11.0
CCC(=O)Nc1ccc2nc3c(=O)[nH]c(=S)[nH]c3nc2c1	-8.4	1.5	-0.7	0.3	65.1*	-1.3
COc1ccc(C(=O)c2ccc(OC)c(OC)c2)cc1OC	-23.3	0.1	-0.2	3.3	4.9	-12.2
COc1ccc(NC(=O)CN(C)C(=O)Cc2ccc(-c3ccccc3)cc2)cc1	-5.3	2.7	-13.0	1.7	5.2	-10.4
Cc1ccc2c(C)c(C(=O)N3CCCCC3CO)oc2c1C (stereo unspecified)	-26.3	-2.2	6.3	-2.0	6.9	-9.3
CCCSc1nnc(CNS(=O)(=O)c2ccc(C)cc2)n1C	-7.6	-0.7	-10.3	-1.1	-5.6	-4.6
SMILES	OX1R antag-1	V1aR counter	CHO parental Ca	OXTR agonist	OX1R antag-2	OXTR potentiator
COc1ccc(C)cc1NC(=O)c1nn(C)c(C(=O)Nc2cc(C)ccc2OC)c1[N+](=O)[O-]	-5.0	1.1	-16.6	0.3	33.8*	0.7
COc1ccccc1/C=C/C(=O)Nc1cccc(C(C)=O)c1	0.2	-0.6	-20.5	-2.1	60.2*	-4.1
O=[n+]1c2c(n([O-])c3ccccc31)CCC2	-1.4	0.7	8.6	1.1	28.1	-2.5
COc1ccccc1NC(=O)CC1S/C(=N/N=C2\CCCc3ccccc32)NC1=O (stereo unspecified)	20.1	3.2	5.7	2.0	53.9*	-17.2
CCN(CC)c1ccc(/C=N/NC(=O)c2ccc([N+](=O)[O-])cc2)cc1	-3.4	-0.9	-7.7	-0.5	17.3	-10.5
N#CCc1ccc(NS(=O)(=O)c2ccc(C3CCCCC3)cc2)cc1	12.8	11.7	67.7*	10.9	17.4	-8.6
COc1ccc(Cl)cc1-c1nc(-c2ccc(NC(=O)c3ccncc3)cc2)no1	9.8	2.5	-6.5	0.8	24.6	-13.2
O=C(Nc1ccc(Cl)c(Cl)c1)c1ccccc1	7.6	2.3	-6.7	-1.9	33.4	-11.3
O=C(Cc1ccc(F)cc1)Nc1ccc(Cl)cn1	5.9	-0.4	-6.3	-3.1	4.5	1.7
COCCNC(=O)CSc1nnc(NC(=O)C2CC(=O)N(c3ccccc3OC)C2)s1 (stereo unspecified)	-12.7	-0.3	-4.1	0.0	25.2	-5.8
CCC(C)NC(=O)c1ccc(NC(=O)C2=C(C)OCCS2)cc1 (stereo unspecified)	-22.5	1.8	-4.5	0.6	3.7	-6.0
Cc1ccc(OCCn2cnc3cc([N+](=O)[O-])ccc3c2=O)cc1	-22.9	0.1	-12.9	-1.9	32.6	-8.7
Cc1cc(C(=O)CSc2nc3ccccc3[nH]2)c(C)n1Cc1ccco1	24.9	9.2	48.9*	13.1	77.4*	-11.1
CCOC(=O)c1ccc(NC(=O)c2nc(S(=O)(=O)Cc3ccccc3)ncc2Cl)cc1	73.4*	-0.1	27.0	-2.1	13.2	-5.7
Cc1nnc(NC(=O)C2CCCN2S(=O)(=O)c2ccc(Cl)cc2)s1 (stereo unspecified)	-20.5	-0.2	-5.1	1.3	18.4	9.7
CN(c1ccccc1)S(=O)(=O)c1ccccc1Br	-2.3	-1.2	-8.5	-1.5	8.5	-4.2
O=[n+]1c2c(n([O-])c3cc(F)c(N4CCCC4)cc31)CCC2	7.5	6.8	2.7	6.5	67.6*	-2.7
CCCNS(=O)(=O)c1cccc(C(=O)NNC(=O)c2cc(C)oc2C)c1	-14.9	0.1	-16.8	-0.8	9.6	2.0
O=C(Cn1cnc2ccccc21)Nc1ccc(SC(F)F)cc1	17.6	14.7	46.5*	12.8	30.3	-12.7
CC(=O)Oc1c(I)cc(I)cc1C(=O)Nc1ccc(Cl)cc1	8.9	9.6	57.9*	0.8	79.8*	-17.3
COc1ccc([C@H]2CC(=O)C=C(c3cc4ccccc4s3)C2)cc1OC	-5.8	0.4	-2.1	1.1	3.8	-4.3
COc1ccc(OCCOC(=O)c2[nH]c(C)c(C(C)=O)c2C)cc1	-1.6	9.1	44.7*	9.9	38.0	-16.8
O=C(COC(=O)c1ccc([N+](=O)[O-])s1)NC(=O)NCc1ccccc1	-7.4	1.8	-6.6	1.7	49.0*	-15.8
